Source: article PMC12814486 (Bioorganic & medicinal chemistry, 2025)

Key:
5-HT1D = 5-HT1D (Homo sapiens, UniProt P28221); test: NIMH PDSP binding screen; settings: read-out: Inhibition (%) 5-HT1D
5-HT4 = 5-HT4 (Homo sapiens, UniProt Q13639); test: NIMH PDSP binding screen; settings: read-out: Inhibition (%) 5-HT4
Nociceptin (NOP) = Nociceptin (NOP) (Homo sapiens, UniProt P41146); test: NIMH PDSP binding screen; settings: read-out: Inhibition (%) Nociceptin (NOP)
human sEH = target: T1, human sEH (Homo sapiens, UniProt P34913); test: sEH inhibition assay; assay type: biochemical
T1 sequence (P34913 1-555): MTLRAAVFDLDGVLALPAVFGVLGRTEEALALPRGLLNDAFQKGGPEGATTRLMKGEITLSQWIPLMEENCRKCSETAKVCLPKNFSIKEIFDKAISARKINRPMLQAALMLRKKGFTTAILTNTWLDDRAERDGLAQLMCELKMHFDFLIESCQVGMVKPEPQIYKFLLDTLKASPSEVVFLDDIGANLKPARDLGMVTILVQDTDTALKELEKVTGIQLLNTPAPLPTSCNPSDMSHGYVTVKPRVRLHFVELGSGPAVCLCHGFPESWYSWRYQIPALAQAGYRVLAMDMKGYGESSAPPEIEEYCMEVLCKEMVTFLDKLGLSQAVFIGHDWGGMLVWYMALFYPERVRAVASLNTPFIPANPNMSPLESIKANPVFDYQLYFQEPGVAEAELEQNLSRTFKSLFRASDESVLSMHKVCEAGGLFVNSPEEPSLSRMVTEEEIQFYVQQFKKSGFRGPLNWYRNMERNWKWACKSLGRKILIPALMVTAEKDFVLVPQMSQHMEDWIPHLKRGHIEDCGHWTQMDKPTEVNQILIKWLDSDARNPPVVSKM

5-HT2C = target: T2, 5-HT2C (Homo sapiens, UniProt P28335); test: NIMH PDSP binding screen; settings: read-out: Inhibition (%) 5-HT2C
T2 sequence (P28335 33-458): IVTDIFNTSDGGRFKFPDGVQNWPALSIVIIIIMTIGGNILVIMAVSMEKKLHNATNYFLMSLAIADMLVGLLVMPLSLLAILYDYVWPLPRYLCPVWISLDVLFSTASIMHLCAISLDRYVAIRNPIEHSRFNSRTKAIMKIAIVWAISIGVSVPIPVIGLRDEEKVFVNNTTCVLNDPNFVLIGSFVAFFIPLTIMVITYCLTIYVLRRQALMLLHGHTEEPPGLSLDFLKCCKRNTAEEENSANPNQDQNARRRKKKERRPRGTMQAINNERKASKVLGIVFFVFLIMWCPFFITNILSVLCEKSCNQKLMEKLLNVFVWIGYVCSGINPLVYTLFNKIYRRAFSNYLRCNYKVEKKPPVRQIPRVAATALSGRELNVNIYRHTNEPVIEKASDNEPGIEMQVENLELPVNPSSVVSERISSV

rat sEH = target: T3, rat sEH (Rattus norvegicus, UniProt P80299); test: sEH inhibition assay; assay type: biochemical
T3 sequence (P80299 1-554): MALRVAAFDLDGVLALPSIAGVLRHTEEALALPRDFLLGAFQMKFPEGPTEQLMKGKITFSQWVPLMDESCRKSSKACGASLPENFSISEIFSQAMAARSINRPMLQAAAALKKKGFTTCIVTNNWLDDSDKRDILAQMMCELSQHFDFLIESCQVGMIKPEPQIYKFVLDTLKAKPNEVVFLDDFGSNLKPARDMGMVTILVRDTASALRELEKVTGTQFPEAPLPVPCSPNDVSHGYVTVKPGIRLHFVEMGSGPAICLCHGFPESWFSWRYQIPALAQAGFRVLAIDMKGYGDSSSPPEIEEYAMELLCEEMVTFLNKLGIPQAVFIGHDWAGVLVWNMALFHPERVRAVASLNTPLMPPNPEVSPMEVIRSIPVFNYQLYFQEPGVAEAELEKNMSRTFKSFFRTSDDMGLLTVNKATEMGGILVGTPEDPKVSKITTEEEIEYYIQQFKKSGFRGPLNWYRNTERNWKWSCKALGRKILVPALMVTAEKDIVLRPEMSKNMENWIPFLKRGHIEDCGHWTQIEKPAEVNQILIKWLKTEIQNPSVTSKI

5-HT1B = 5-HT1B (Homo sapiens, UniProt P28222); test: NIMH PDSP binding screen; settings: read-out: Inhibition (%) 5-HT1B
5-HT1A = target: T4, 5-HT1A (Homo sapiens, UniProt P08908); test: NIMH PDSP binding screen; settings: read-out: Inhibition (%) 5-HT1A
T4 sequence (P08908 1-422): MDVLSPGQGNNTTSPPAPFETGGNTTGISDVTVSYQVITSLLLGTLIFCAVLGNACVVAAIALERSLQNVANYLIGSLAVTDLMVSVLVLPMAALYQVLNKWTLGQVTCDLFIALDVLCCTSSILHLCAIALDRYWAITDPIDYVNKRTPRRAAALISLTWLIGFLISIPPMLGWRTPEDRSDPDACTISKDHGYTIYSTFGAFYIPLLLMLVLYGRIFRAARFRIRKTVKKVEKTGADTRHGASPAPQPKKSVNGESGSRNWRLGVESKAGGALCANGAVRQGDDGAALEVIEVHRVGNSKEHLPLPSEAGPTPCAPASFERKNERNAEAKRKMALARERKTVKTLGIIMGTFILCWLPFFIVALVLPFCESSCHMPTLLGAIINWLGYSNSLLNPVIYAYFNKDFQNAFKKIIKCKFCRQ

5-HT2B = 5-HT2B (Homo sapiens, UniProt P41595); test: NIMH PDSP binding screen; settings: read-out: Inhibition (%) 5-HT2B
Mu opioid (MOR) = Mu opioid (MOR) (Homo sapiens, UniProt P35372); test: NIMH PDSP binding screen; settings: read-out: Inhibition (%) Mu opioid (MOR)
Kappa opioid (KOR) = Kappa opioid (KOR) (Homo sapiens, UniProt P41145); test: NIMH PDSP binding screen; settings: read-out: Inhibition (%) Kappa opioid (KOR)
[1] = Microsomal stability assay in liver microsomes; assay type: in vitro ADME; settings: rat, pH 7.4
Summary of the method: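 Test compound was taken from a 1 mM DMSO stock. It was preincubated 5 min at 37 °C with liver microsomes in 0.1 M phosphate buffer, pH 7.4. Reaction was started with an NADPH regenerating system (glucose-6-phosphate, NADPH, glucose-6-phosphate dehydrogenase, MgCl2) and quenched with methanol at 0, 10, 20, 30 and 60 min. Samples were centrifuged and read by LC-MS SIM as peak area ratio to internal standard. k = negative slope of ln ratio vs time; CLint = k/P (P = protein concentration). Duplicates or triplicates were averaged.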

Sequence of 5-HT4 (Q13639 whole entry, species assumed): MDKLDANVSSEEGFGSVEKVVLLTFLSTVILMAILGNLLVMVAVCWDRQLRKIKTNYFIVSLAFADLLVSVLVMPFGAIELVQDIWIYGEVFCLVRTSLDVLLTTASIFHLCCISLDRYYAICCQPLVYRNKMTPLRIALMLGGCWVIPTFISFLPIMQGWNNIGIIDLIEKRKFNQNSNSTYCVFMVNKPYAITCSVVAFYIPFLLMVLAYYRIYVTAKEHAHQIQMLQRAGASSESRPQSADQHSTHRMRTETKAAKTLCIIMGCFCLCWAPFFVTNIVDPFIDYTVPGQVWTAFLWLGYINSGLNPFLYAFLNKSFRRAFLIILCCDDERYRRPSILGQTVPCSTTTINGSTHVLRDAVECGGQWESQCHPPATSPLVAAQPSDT
Sequence of Kappa opioid (KOR) (P41145 whole entry): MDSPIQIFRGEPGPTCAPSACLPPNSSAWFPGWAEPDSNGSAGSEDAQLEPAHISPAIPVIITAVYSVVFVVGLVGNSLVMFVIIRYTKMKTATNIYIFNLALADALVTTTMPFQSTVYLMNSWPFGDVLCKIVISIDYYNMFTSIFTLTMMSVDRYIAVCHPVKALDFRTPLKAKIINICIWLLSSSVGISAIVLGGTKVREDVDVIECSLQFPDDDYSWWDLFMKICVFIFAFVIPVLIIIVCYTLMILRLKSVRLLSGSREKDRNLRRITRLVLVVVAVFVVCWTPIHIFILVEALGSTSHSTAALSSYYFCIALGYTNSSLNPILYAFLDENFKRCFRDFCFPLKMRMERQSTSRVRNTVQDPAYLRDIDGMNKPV
Sequence of 5-HT1B (P28222 whole entry, species assumed): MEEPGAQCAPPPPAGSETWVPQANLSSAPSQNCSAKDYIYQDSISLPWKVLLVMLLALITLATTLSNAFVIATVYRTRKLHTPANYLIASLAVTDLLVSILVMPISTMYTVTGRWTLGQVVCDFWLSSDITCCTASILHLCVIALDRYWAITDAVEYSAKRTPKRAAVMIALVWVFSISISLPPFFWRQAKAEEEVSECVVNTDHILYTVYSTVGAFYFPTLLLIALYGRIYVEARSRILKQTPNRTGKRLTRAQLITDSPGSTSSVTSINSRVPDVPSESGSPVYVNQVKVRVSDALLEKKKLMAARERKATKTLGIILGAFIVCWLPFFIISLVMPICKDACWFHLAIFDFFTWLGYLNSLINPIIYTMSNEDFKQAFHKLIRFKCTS
Sequence of 5-HT2B (P41595 whole entry, species assumed): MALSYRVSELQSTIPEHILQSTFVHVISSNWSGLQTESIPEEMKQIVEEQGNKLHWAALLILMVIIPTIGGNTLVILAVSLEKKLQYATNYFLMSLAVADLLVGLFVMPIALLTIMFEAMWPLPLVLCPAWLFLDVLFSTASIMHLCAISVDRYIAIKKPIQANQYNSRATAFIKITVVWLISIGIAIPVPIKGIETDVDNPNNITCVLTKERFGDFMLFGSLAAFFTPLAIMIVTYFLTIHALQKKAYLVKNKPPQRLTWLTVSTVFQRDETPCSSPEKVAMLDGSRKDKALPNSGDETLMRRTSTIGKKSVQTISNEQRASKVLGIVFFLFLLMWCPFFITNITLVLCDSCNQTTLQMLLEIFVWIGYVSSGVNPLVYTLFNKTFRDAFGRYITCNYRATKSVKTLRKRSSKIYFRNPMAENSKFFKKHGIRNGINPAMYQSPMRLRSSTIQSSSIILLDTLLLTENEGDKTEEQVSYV
Sequence of Mu opioid (MOR) (P35372 whole entry): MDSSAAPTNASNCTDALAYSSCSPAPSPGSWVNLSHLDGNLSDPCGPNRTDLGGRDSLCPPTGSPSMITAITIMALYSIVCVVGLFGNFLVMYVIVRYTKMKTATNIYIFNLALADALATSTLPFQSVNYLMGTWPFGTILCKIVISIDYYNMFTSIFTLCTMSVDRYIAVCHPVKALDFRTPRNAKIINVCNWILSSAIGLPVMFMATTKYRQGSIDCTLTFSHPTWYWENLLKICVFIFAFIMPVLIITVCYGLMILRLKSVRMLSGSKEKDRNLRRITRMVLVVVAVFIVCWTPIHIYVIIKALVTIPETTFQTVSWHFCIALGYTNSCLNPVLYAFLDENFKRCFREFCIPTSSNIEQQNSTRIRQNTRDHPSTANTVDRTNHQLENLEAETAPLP
Sequence of Nociceptin (NOP) (P41146 whole entry): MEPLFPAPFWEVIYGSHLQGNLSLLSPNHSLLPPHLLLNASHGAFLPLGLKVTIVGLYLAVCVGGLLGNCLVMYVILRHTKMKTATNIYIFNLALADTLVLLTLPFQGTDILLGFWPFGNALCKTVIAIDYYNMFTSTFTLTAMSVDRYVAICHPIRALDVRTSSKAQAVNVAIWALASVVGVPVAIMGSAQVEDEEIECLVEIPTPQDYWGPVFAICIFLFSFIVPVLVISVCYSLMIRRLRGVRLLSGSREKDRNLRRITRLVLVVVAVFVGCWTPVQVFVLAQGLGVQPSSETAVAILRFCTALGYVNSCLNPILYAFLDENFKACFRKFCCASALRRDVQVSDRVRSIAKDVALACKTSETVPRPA
Sequence of 5-HT1D (P28221 whole entry, species assumed): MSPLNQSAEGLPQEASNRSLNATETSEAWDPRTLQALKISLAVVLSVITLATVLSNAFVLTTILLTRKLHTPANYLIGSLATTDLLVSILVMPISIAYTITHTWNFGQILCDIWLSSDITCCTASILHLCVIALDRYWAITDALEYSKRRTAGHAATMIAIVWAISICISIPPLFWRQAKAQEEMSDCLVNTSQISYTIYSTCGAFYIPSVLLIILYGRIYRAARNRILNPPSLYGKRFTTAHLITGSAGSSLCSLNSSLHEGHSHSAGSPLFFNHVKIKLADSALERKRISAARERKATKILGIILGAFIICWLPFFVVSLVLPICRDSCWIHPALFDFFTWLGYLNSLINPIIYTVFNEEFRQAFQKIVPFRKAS

`O=C(Nc1ccc(-c2cnc3ccccc3n2)cc1)C1CCN(S(=O)(=O)c2ccccc2Cl)CC1` [Compound 4m, 1-((2-chlorophenyl)sulfonyl)-N-(4-(quinoxalin-2-yl)phenyl)piperidine-4-carboxamide] gave an inhibition at 10 µM (5-HT1D) of -8.07 ± 3.46%, an inhibition at 10 µM (5-HT4) of 29.6 ± 23.2% and an inhibition at 10 µM (Nociceptin (NOP)) of -5.22 ± 3.98%. It also gave an IC50 (human sEH) of 0.7 nM, an inhibition at 10 µM (5-HT2C) of -18.2 ± 3.45% and an IC50 (rat sEH) of 0.3 nM. It also gave an inhibition at 10 µM (5-HT1B) of 22.2 ± 6.67%, an inhibition at 10 µM (5-HT1A) of -18 ± 14.6% and an inhibition at 10 µM (5-HT2B) of -4.41 ± 7.06%. It also gave an inhibition at 10 µM (Mu opioid (MOR)) of -1 ± 1.63%, an inhibition at 10 µM (Kappa opioid (KOR)) of 5.59 ± 6.57% and a half-life at 1 µM [1] of 26 min. It also gave a microsomal CLint at 1 µM [1] of 52.6 µL/min/mg.
